Test results reported in ChEMBL document CHEMBL1142419, “Antimycobacterial activities of novel 2-(sub)-3-fluoro/nitro-5,12-dihydro-5-oxobenzothiazolo[3,2-a]quinoline-6-carboxylic acid” (Bioorg Med Chem, 2008).
In brackets after ≈: the same amount, converted by molar mass.

How the values were obtained:
[1] = test system: Mus musculus; test: Phototoxicity in Swiss albino mouse assessed as erythema incidence at 140 mg/kg, po after 24 hrs of irradiation; type: organism-based; set-up: dose 140 mg/kg, route oral; conditions: in vivo
Method in brief: (§1)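 Female Swiss albino mice (about 2 months, 20–25 g), fasted at least 18 h, received a single oral gavage of 140 mg/kg. Groups: six per group; lomefloxacin HCl 140 mg/kg; vehicle 0.5% aqueous sodium carboxymethylcellulose at 10 ml/kg. Mice were UV-irradiated for 4 h (about 18 J/cm²). Both ears were scored for erythema, edema and ear thickness (left/right averaged) pre-dose, at end of irradiation, and at about 24, 48, 72 and 96 h. Ear thickness change from baseline was tested by Student's t-tests.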

[2] = test system: Mycobacterium tuberculosis; test: Antimycobacterial activity against Mycobacterium tuberculosis ATCC 35801 infected in CD1 mouse assessed as bacterial load in lung at 50 mg/kg, ip after 10 days; type: functional; conditions: route intraperitoneal
Method in brief: (§2)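 Six-week-old female CD-1 mice, six per group, infected intravenously via caudal vein with ~10⁷ viable M. tuberculosis ATCC 35801. Intraperitoneal dosing began 10 days after inoculation and ran 10 days. On day 35 post-infection, spleens and right lungs were removed and homogenized. Serial 10-fold dilutions were plated on 7H10 agar (37 °C, ambient air, 4 weeks). Log CFU compared against vehicle-treated controls.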

[3] = test system: Mus musculus; test: (§3) Phototoxicity in Swiss albino mouse assessed as erythema incidence at 140 mg/kg, po after 48 hrs of irradiation; type: organism-based; set-up: dose 140 mg/kg, route oral; conditions: in vivo; method in brief: as §1
[4] = Selectivity index, ratio of IC50 for african green monkey Vero cells to MIC for Mycobacterium tuberculosis H37Rv; type: functional
Method in brief: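 Vero cells were exposed for 72 h, with viability read by MTT conversion to formazan to give the IC50. The MIC against H37Rv was by duplicate agar dilution on OADC-supplemented Middlebrook 7H11 agar. Index = Vero IC50 / MIC.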

[5] = test system: Mus musculus; test: Phototoxicity in Swiss albino mouse assessed as ear thickness at 140 mg/kg, po after 24 hrs of irradiation; type: organism-based; set-up: dose 140 mg/kg, route oral; conditions: in vivo; method in brief: as §1
[6] = test system: Mycobacterium tuberculosis; test: Antimycobacterial activity against Mycobacterium tuberculosis H37Rv by agar dilution method; type: functional
Method in brief: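 MIC by agar dilution on Middlebrook 7H11 agar supplemented with OADC, following an NCCLS-like procedure, run in duplicate. The MDR-TB clinical isolate was resistant to isoniazid, rifampicin, ethambutol and ofloxacin.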

[7] = test system: Vero; test: Cytotoxicity against african green monkey Vero cells after 72 hrs by MTT assay; type: cell-based; conditions: Chlorocebus sabaeus
Method in brief: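 Vero mammalian cells were exposed to compounds for 72 h, with testing at 62.5 µg/ml. Viability was read as cellular conversion of MTT to formazan (non-radioactive cell proliferation kit), and IC50 was reported.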

[8] = test system: Mycolicibacterium smegmatis; test: Antimycobacterial activity against Mycobacterium smegmatis MC2 by agar dilution method; type: functional
Method in brief: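 Agar dilution on Middlebrook 7H11 agar supplemented with OADC, following an NCCLS-like procedure; MIC determined in duplicate against M. smegmatis ATCC 14468 (MC²).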

[9] = Inhibition of Mycobacterium smegmatis DNA gyrase supercoiling activity; set-up: species or system Mycolicibacterium smegmatis
[10] = test system: Mycobacterium tuberculosis; test: Antimycobacterial activity against Mycobacterium tuberculosis ATCC 35801 infected in CD1 mouse assessed as bacterial load in spleen at 50 mg/kg, ip after 10 days; type: functional; conditions: route intraperitoneal; method in brief: as §2
[11] = test system: Mus musculus; test: Phototoxicity in Swiss albino mouse assessed as ear thickness at 140 mg/kg, po after 48 hrs of irradiation; type: organism-based; set-up: dose 140 mg/kg, route oral; conditions: in vivo; method in brief: as §1
[12] = test system: Mus musculus; test: Phototoxicity in Swiss albino mouse assessed as ear thickness at 140 mg/kg, po after 72 hrs of irradiation; type: organism-based; set-up: dose 140 mg/kg, route oral; conditions: in vivo; method in brief: as §1
[13] = test system: Mus musculus; test: Phototoxicity in Swiss albino mouse assessed as ear thickness at 140 mg/kg, po after 96 hrs of irradiation; type: organism-based; set-up: dose 140 mg/kg, route oral; conditions: in vivo; method in brief: as §1
[14] = test system: Mus musculus; test: as §3; type: organism-based; set-up: dose 140 mg/kg, route oral; conditions: in vivo; method in brief: as §1; remark: listed apart in the source
[15] = test system: Mus musculus; test: Phototoxicity in Swiss albino mouse assessed as erythema incidence at 140 mg/kg, po after 96 hrs of irradiation; type: organism-based; set-up: dose 140 mg/kg, route oral; conditions: in vivo; method in brief: as §1
[16] = test system: Mus musculus; test: Phototoxicity in Swiss albino mouse assessed as ear thickness at 140 mg/kg, po after 4 hrs of irradiation; type: organism-based; set-up: dose 140 mg/kg, route oral; conditions: in vivo; method in brief: as §1

For `CCN(CC)C(=O)C1CCCN(c2cc3c(cc2F)c(=O)c(C(=O)O)c2sc4ccccc4n23)C1` (stereo unspecified), the Activity [1] was “Non-toxic”, the Log10 cfu [2] was 5.21 and the Activity [3] was “Non-toxic”. For the same compound, the Selectivity index [4] was 1576, the Activity [5] was 0.29 mm and the MIC [6] was 0.18 µM (≈ 0.0892 µg/mL). The IC50 [7] was 126 µM, the MIC [8] was 3.15 µM (≈ 1.56 µg/mL) and the IC50 [9] was 40 µg/mL (≈ 80.7 µM). The Log10 cfu [10] was 5.9, the Activity [11] was 0.29 mm and the Activity [12] was 0.3 mm. The Activity [13] was 0.28 mm, the Activity [14] was “Non-toxic” and the Activity [15] was “Non-toxic”. The Activity [16] was 0.29 mm.
